The record followed here is ChEMBL document CHEMBL1147080, “Inhibition of hepatitis C virus replication by peroxidation of arachidonate and restoration by vitamin E” (Proc Natl Acad Sci U S A, 2007).

In general, IC50 refers to the concentration that gives 50% inhibition.

Calls of active or inactive are those of the source. The calls are words filed in the database; no cut-off is given here.

In series [1] the test system is Hepatitis C virus. The series can be described thus: Increase in hepatitis C virus replication in Huh7-K2040 cells in presence of delipidated fetal calf serum medium at 0.3 uM by RT-PCR relative to control. The format is functional, organism-based. The following applies: Hepacivirus hominis. In outline: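 Replicon-bearing Huh7 cells (genotype 1b subgenomic HCV replicon), 4 × 10^5 cells per 60-mm dish on day 0. On day 2 they were switched to medium with 10% delipidated FCS plus 0.3 μM lipid-soluble vitamin/lipid. Harvested after 72 h. HCV RNA was measured by qRT-PCR, normalized to 36B4 by comparative CT, relative to FCS-cultured controls; mean ± SD of three independent experiments.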

In series [2] the test system is Hepatitis C virus. The experiment in a line: Restoration of hepatitis C virus replication in Huh7-K2040 cells in presence of delipidated fetal calf serum medium in absence of arachidonate by RT-PCR relative to control. The format is functional, organism-based. The following applies: Hepacivirus hominis. In outline:
(§1)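 Huh7 cells carrying a genotype 1b subgenomic replicon were seeded on day 0. On day 2 they were moved to medium with 10% delipidated FCS, with or without 0.1 mM BSA-conjugated arachidonate, and given graded vitamin E. After 72 h HCV RNA was quantified by real-time PCR against 36B4 (comparative CT), relative to untreated controls kept in 10% FCS; three independent experiments.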

Series [3] deals with Hepatitis C virus. The series can be described thus: Increase of hepatitis C virus replication in Huh7-K2040 cells in delipidated fetal calf serum medium in presence of arachidonate by RT-PCR relative to control. Type of series: functional, organism-based. The following applies: Hepacivirus hominis. In outline:
as §1

Series [4] relates to Hepatitis C virus. The experiment in a line: Restoration of hepatitis C virus replication in Huh7-K2040 cells in delipidated fetal calf serum medium assessed as increase in […] 40 nM in absence of arachidonate by RT-PCR relative to control. The format is functional, organism-based. The following applies: Hepacivirus hominis. In outline:
as §1

For series [5], the system named is Hepatitis C virus. The series can be described thus: Increase of hepatitis C virus replication in Huh7-K2040 cells in delipidated fetal calf serum medium assessed as increase in […] at 40 nM in presence of arachidonate by RT-PCR relative to control. Type of series: functional, organism-based. The following applies: Hepacivirus hominis. In outline: as §1

Series [6] concerns Hepatitis C virus. The experiment in a line: Increase of hepatitis C virus replication in Huh7-K2040 cells in fetal calf serum medium in absence of arachidonate by RT-PCR relative to control. The format is functional, organism-based. As to conditions: Hepacivirus hominis.
In series [7] the test system is Hepatitis C virus. The series can be described thus: Increase of hepatitis C virus replication in Huh7-K2040 cells in fetal calf serum medium in presence of arachidonate by RT-PCR relative to control. As to conditions: Hepacivirus hominis. The format is functional, organism-based. In outline: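 Replicon Huh7-K2040 cells were seeded at 4 × 10^5 per 60-mm dish. On day 2 they went into 10% FCS or 10% delipidated FCS with 0.1 mM BSA-conjugated arachidonate, ± 0.3 μM vitamin E. Cells were harvested 72 h later. HCV RNA was determined by qRT-PCR (36B4 reference, comparative CT), relative to FCS controls.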

The subject of series [8] is Hepatitis C virus. The series can be described thus: Inhibition of hepatitis C virus replication in Huh7-K2040 cells in presence of fetal calf serum assessed viral RNA level at 0.1 mM by RT-PCR relative to control. On the set-up: scale not given: the % may be the effect or the level left. Type of series: functional, Hepacivirus hominis. In outline:
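Huh7-K2040 cells (subgenomic genotype 1b replicon) were seeded at 4 × 10^5 per 60-mm dish. From day 2 they were cultured in 10% FCS with 0.1 mM BSA-conjugated fatty acid for 72 h. HCV RNA was measured by real-time PCR with 36B4 as invariant control (comparative CT), relative to untreated FCS cells; mean ± SD, three independent experiments.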

Series [9] relates to Hepatitis C virus. The experiment in a line: Inhibition of hepatitis C virus replication in Huh7-K2040 cells in presence of fetal calf serum medium assessed as increase of malondialdehyde at 0.1 mM relative to control. Type of series: functional, Hepacivirus hominis. In outline:
(§2)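 Huh7 or Huh7-K2040 cells seeded 7 × 10^5 per 60-mm dish. On day 1 switched to 10% FCS or 10% delipidated FCS, with or without 0.1 mM BSA-conjugated arachidonate and 0.3 μM vitamin E, for 16 h. MDA measured by TBARS kit at 532 nm in homogenates of cells pooled from two dishes, normalized to cellular protein. Mean ± SD, three independent experiments.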

For series [10], the system named is Hepatitis C virus. The series can be described thus: Inhibition of hepatitis C virus replication in Huh7-K2040 cells in presence of delipidated fetal calf serum medium assessed as increase of malondialdehyde at 0.1 mM relative to control. Type of series: functional, Hepacivirus hominis. In outline:
as §2

Series [11] deals with Hepatitis C virus. The experiment in a line: Reversal of inhibition of hepatitis C virus replication in Huh7-K2040 cells in presence of delipidated fetal calf serum medium assessed as malondialdehyde level at 0.1 mM in presence of vitamin E. The format is functional, organism-based. The following applies: Hepacivirus hominis. In outline: as §2
Series [12] concerns Hepatitis C virus. The experiment in a line: Inhibition of hepatitis C virus replication in Huh7-K2040 cells in presence of delipidated fetal calf serum assessed viral RNA level at 0.1 mM by RT-PCR relative to control. The format is functional, Hepacivirus hominis. Set-up: scale not given: the % may be the effect or the level left. In outline:
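Huh7-K2040 cells seeded at 4 × 10^5 per 60-mm dish. On day 2 switched to 10% FCS or delipidated FCS with 0.1 mM BSA-conjugated fatty acids for 72 h. HCV RNA measured by real-time RT-PCR in triplicate, normalized to 36B4 by comparative CT, relative to untreated FCS control. Mean ± SD, three independent experiments.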

The subject of series [13] is Hepatitis C virus. The experiment in a line: Inhibition of hepatitis C virus replication in Huh7-K2040 cells in presence of fetal calf serum medium by RT-PCR. Type of series: functional, organism-based, Hepacivirus hominis. In outline: (§3)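 Huh7-K2040 replicon cells (4 × 10^5 per 60-mm dish) switched on day 2 to 10% FCS or 10% delipidated FCS with graded BSA-conjugated arachidonate for 72 h. HCV RNA measured by real-time RT-PCR against 36B4 by comparative CT, relative to cells without arachidonate in the same serum. IC50 read from dose–response. Mean ± SD, three independent experiments.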

In series [14] the test system is Hepatitis C virus. The series can be described thus: Inhibition of hepatitis C virus replication in Huh7-K2040 cells in presence of delipidated fetal calf serum medium by RT-PCR. The format is functional, organism-based, Hepacivirus hominis. In outline:
as §3

For series [15], the system named is Hepatitis C virus. The series can be described thus: Inhibition of hepatitis C virus replication in Huh7-K2040 in presence of delipidated fetal calf serum medium assessed as increase of malondialdehyde at 0.1 mM after 12 to 24 hrs. The format is functional, organism-based. As to conditions: Hepacivirus hominis. In outline: (§4)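 Huh7-K2040 cells (7 × 10^5 per 60-mm dish) switched on day 1 to 10% delipidated FCS with 0.1 mM BSA-conjugated arachidonate and harvested over a time course up to 72 h. MDA measured by TBARS assay at 532 nm, normalized to protein, relative to cells at time 0. Data from a representative experiment.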

Series [16] relates to Hepatitis C virus. The experiment in a line: Inhibition of hepatitis C virus replication in Huh7-K2040 cells in presence of delipidated fetal calf serum medium assessed as increase of malondialdehyde at 0.1 mM after 48 hrs. Type of series: functional, organism-based. The following applies: Hepacivirus hominis. In outline: as §4
Series [17] has as its system Hepatitis C virus. The series can be described thus: Inhibition of hepatitis C virus replication in Huh7-K2040 cells in presence of delipidated fetal calf serum medium assessed as reduction in viral RNA level at 0.1 mM after 12 hrs relative to control. Type of series: functional, Hepacivirus hominis. On the set-up: scale not given: the % may be the effect or the level left. In outline:
(§5)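 Time course in Huh7-K2040 cells (7 × 10^5 per 60-mm dish) given 10% delipidated FCS plus 0.1 mM BSA-conjugated arachidonate from day 1. HCV RNA measured by TaqMan real-time RT-PCR, normalized to 36B4 by comparative CT, relative to cells at time 0. Data from a representative experiment.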

Series [18] has as its system Hepatitis C virus. The experiment in a line: Inhibition of hepatitis C virus replication in Huh7-K2040 cells in presence of delipidated fetal calf serum medium assessed as reduction in viral RNA level at 0.1 mM after 72 hrs relative to control. The format is functional, Hepacivirus hominis. Set-up: scale not given: the % may be the effect or the level left. In outline:
as §5

Series [19] in a line: Cytotoxicity against human Huh7-K2040 cells in delipidated fetal calf serum medium. The format is cell-based. The following applies: huh-7. In outline:
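Huh7-K2040 replicon cells (7 × 10^5 per 60-mm dish) moved on day 1 to medium with 10% delipidated FCS and 0.1 mM BSA-conjugated arachidonate, or to 10% FCS medium. Cells harvested at set times. Growth followed as total cellular protein by BCA, relative to protein at time 0. Data from a representative experiment.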

For series [20], the system named is Hepatitis C virus. The experiment in a line: Inhibition of hepatitis C virus replication in Huh7-K2040 cells in presence of delipidated fetal calf serum medium assessed as decrease of malonaldehyde at 0.1 mM after 72 hrs relative to control. Set-up: scale not given: the % may be the effect or the level left.

Take VITAMIN E: the outcome in [1], in series [2], in [4] and in series [5] was Active. In [3], the Activity is 190%. Besides, the outcome in series [6] and in [7] was inactive.

Regarding `O=C1O[C@H]([C@@H](O)CO)C(O)=C1O`, the result in series [1] was inactive.

Regarding `CCCCC/C=C\C/C=C\CCCCCCCC(=O)O` [LINOLEIC ACID], the Activity in series [8] is reported as 50%.

Turning to `CCCCC/C=C\C/C=C\C/C=C\C/C=C\CCCC(=O)O` [ARACHIDONIC ACID], the Activity in [9] is on record as 8; in series [10] it was 48; in [8] it was 50%; in series [12] it was 95%; in series [17] it was 40%; in series [18] it was above 90%. Moreover, the Activity entry in series [19] was “Non-toxic”; in series [20], above 90%. Further, the outcome in [11] and in series [15] was Active. For the same compound, the 50% inhibitory concentration (IC50) in series [13] is 60 µM; in series [14], 10 µM. For the same compound, the outcome in series [16] was inactive.

With `COC1=C(OC)C(=O)C(C/C=C(\C)CC/C=C(\C)CC/C=C(\C)CCC=C(C)C)=C(C)C1=O`, the outcome in series [1] was Active.

Take `CCCCCCCC/C=C\CCCCCCCC(=O)O`: the outcome in series [1], in series [8] (Hepacivirus hominis) and in [12] (Hepacivirus hominis) was inactive.

Turning to `CC/C=C\C/C=C\C/C=C\CCCCCCCC(=O)O` [LINOLENIC ACID], the Activity in series [8] is 50%.
